# thrombin 1536: thrombin (human) inhibition | 0.26% of 220,000 active | inhibition, % at 5 µM | P00734 | alpha-thrombin, Boc-VPR-AMC fluorogenic substrate cleavage;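 active means inhibition at or above 40%; inactive means inhibition below 40%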;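 further: 0% = enzyme with no compound and 100% = wells without enzyme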
#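 Material: Human alpha-thrombin protein | Buffer or medium: pH 7.5 Tris-saline with Tween 20 | Reagent: Boc-VPR-AMC substrate, 15 µM final | Schedule: Reaction at ambient temperature | Detection: AMC fluorescence at 355 nm excitation and 460 nm emission | Evaluation: Percent inhibition scaled between no-compound controls and no-enzyme blanks | Controls: no-compound enzyme wells and no-enzyme blanks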
# KLK5 inh: kallikrein 5 (human) inhibition | AID 873 | recombinant hK5, fluorogenic AMC substrate cleavage | inhibition, % at 5 µM | 0.59% of 210,000 active | Q9Y337;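 active means inhibition of 40% or more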;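 further: 0% = enzyme controls without compound and 100% = no-enzyme blanks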
# Wee1 degr inh: inhibitors of human Wee1 degradation. HeLa Luc-Wee1K328M stability, luciferase luminescence; 100% = proteasome inhibitor MG132 effect. reporter increase, % at 5 µM. 1.2% of 220,000 active. AID 1321;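 active means activation above the mean of all tested compounds plus 3 SD, set per screening run, cut at about 8.8% in these data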;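 further: cells exposed to compound for 20 h before luminescence read; 0% = DMSO alone and 100% = MG132 at 30 µM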
# Target sequence (P30291 whole entry K328M): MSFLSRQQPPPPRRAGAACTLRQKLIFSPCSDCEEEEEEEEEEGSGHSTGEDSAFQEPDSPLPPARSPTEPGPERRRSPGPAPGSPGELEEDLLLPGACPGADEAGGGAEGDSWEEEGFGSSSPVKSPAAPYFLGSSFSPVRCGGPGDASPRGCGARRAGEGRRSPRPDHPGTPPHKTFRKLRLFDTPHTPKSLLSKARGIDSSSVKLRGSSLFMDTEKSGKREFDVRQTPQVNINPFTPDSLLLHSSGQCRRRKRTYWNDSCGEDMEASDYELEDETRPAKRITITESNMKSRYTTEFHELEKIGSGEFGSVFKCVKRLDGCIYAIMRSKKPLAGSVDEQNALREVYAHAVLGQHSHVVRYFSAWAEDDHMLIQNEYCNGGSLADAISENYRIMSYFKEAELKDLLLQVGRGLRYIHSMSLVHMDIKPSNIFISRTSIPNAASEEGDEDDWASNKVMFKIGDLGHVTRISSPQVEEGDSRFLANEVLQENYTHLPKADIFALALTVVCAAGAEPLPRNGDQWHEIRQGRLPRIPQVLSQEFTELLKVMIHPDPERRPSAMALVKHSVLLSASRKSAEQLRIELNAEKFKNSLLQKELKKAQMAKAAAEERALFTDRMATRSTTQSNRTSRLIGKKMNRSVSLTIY
# FXIIa inh: blocks human coagulation factor XIIa protease activity | purified FXIIa, Boc-QGR-AMC fluorogenic substrate, 2 h | 0.3% of 220,000 active | AID 800 | inhibition, % at 5 µM | P00748; in the data active means inhibition above about 40%;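 further: 0% = enzyme with no compound and 100% = blank without enzyme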
# Platelet DG rel: platelet dense granule release activity. AID 1663. 0.22% of 300,000 active. inhibition, %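 (compounds screened at 7.5 µM in platelet-rich plasma)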. human platelet-rich plasma, SFLLRN dense granule ATP release, luminescence;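 active means mean replicate score, as percent of positive control, at or above 50; inconclusive means mean below 50 but at least one replicate at or above 50; inactive means mean and every replicate below 50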
# FXIa inh: blocks human coagulation factor XIa protease activity. 0.14% of 220,000 active. P03951. inhibition, % at 5 µM. purified FXIa, Boc-Glu-Ala-Arg-AMC fluorogenic substrate. AID 798;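 active means inhibition of at least 40%; inactive means inhibition below 40%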;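 further: fluorescence of freed AMC excited at 355 nm; 0% = enzyme without compound and 100% = no enzyme blank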
# * = called active by the depositor; ? = inconclusive; / = no result shown. This is a sample that favours compounds with a hit; in the whole collection about 1.8% have one here.
SMILES,thrombin 1536,KLK5 inh,Wee1 degr inh,FXIIa inh,Platelet DG rel,FXIa inh
CS(=O)(=O)N(CC(=O)NCc1ccco1)Cc1ccc(Cl)cc1,8,78*,0,9,-25,0
CC(=O)c1ccc(Nc2cc(C)nc3c(C)cc(C)cc23)cc1,11,44*,11*,31,-2,26
COc1cc(C#N)c(NS(=O)(=O)c2ccc3[nH]c(=O)sc3c2)cc1OC,/,/,/,/,-2,/
COc1ccc(-n2ncc3c(NCc4ccccn4)ncnc32)cc1,3,-9,-1,44*,3,25
O=C(c1cccs1)n1nc(-c2cccnc2)nc1NCc1ccco1,83*,-6,-1,12,6,17
Cc1cc(C)c(S(=O)(=O)NC2CC3CCC2C3)c(C)c1 (stereo not drawn),/,/,/,/,-2,/
CN(Cc1ccc(Cl)c(Cl)c1)C(=O)CN1C(=O)NC2(CCCC2)C1=O,/,/,/,/,5,/
CN(C)/C(=N\S(=O)(=O)c1ccc(Cl)cc1)c1ccc(F)cc1,/,/,/,/,7,/
C=CCn1c(SCC(=O)Nc2cccnc2Cl)nnc1-c1ccc(Cl)cc1,-2,-31,0,41*,-8,32
O=C1/C(=C/c2cccc(Br)c2)SC(=S)N1/N=C/c1cc([N+](=O)[O-])ccc1O,2,-3,1,7,3,-2
O=c1c2ccccc2nc2ccc(NCc3cccs3)nn12,0,-19,-1,0,3,-6
O=C(/C=C/c1ccc(O)c(O)c1)c1ccccc1O,0,4,3,10,70*,-1
CN(C)c1ccc(/C=C(\C#N)C(=O)NCc2ccco2)cc1,-9,-13,6,7,3,4
COc1cc(C(=O)O)c2c(c1C)OC(=O)c1c(C)cc(O)c(C=O)c1O2,/,/,/,/,0,/
CC(=O)N1c2c(cc(Br)cc2S(=O)(=O)N2CCN(c3ccccc3F)CC2)CC1C (stereo not drawn),/,/,/,/,-3,/
CCOc1ccc(N(CC(=O)NC2CCCCC2)C(=O)CCC(=O)Nc2ccccn2)cc1,/,/,/,/,-35,/
CCc1nnc(NC(=O)c2ccc3nc(CC)c(CC)nc3c2)s1,-4,-5,2,4,-3,-3
CN(C)/N=C/C=C1\CCC/C(=C\c2ccc(F)c(F)c2)C1=O,0,-29,10*,9,1,3
Cc1sc2ncn(CC(=O)NCCCC(=O)N3CCN(Cc4ccc5c(c4)OCO5)CC3)c(=O)c2c1C,-9,-3,3,0,-2,-6
Cc1nnc(SCCn2c(Br)nc3c2c(=O)[nH]c(=O)n3C)s1,3,-8,0,9,-1,44*
O=C(NC(=O)c1ccccc1O)c1ccc(C(F)(F)F)cc1,-3,2,9.1*,6,1,0
Cc1ccc(C(=O)O/N=C(\N)c2ccccn2)c(Cl)c1,/,/,/,/,76*,/
Cc1cccc(NC(=O)c2ccc(NCCO)c([N+](=O)[O-])c2)n1,4,7,-2,16,85*,2
O=C(N/N=C/C=C/c1ccc(Br)cc1)C(O)c1ccccc1 (stereo not drawn),-2,-8,11*,5,-2,10
O=C(CCC1CCCCC1)Nc1ccccc1C(=O)N1CCOCC1,0,/,0,7,0,-1
SMILES,thrombin 1536,KLK5 inh,Wee1 degr inh,FXIIa inh,Platelet DG rel,FXIa inh
O=C(O)CC1(CC(=O)NCc2ccc(C(F)(F)F)cc2)CCCCC1,-4,-1,3,9,-1,2
COc1cc(/C=C(/NC(=O)c2ccccc2)C(=O)N2CCN(C)CC2)c([N+](=O)[O-])cc1OC,19,40*,4,10,-2,5
Cc1nn2c(NCCCN3CCOCC3)c3c(nc2c1-c1ccccc1)CCC3,1,-25,-2,18,-5,3
Nc1c(C(=O)NCc2cccnc2)sc(=S)n1-c1ccccc1,38,35,3,42*,-4,15
Nc1nc(SCC(=O)Nc2ccccc2C(F)(F)F)[nH]c(=O)c1-c1ccccc1,-4,2,0,3,-1,-2
O=C(CCn1c(=O)oc2ccccc21)NCCN1CCc2ccccc2C1,-8,-13,-2,-3,-4,-9
CC(=O)Nc1ccc(NC(=O)CS(=O)(=O)c2cn(CC(=O)N3CCC(C)CC3)c3ccccc23)cc1,/,/,/,/,-1,/
CCN(CC(=O)Nc1ccc2c(c1)OCCO2)C(=O)C(C)Oc1ccc(Cl)cc1 (stereo not drawn),/,/,/,/,-10,/
O=C(Nc1nc(-c2cccs2)cs1)c1ccc(Cl)cc1,75*,6,-1,14,2,43*
O=S(=O)(Cc1ccc(Cl)cc1)NCc1ccc2c(c1)OCO2,/,/,/,/,-6,/
CC(C)c1ccc(/C=C2\SC(N3CCOCC3)=NC2=O)cc1,-2,5,9.2*,15,-5,5
Cc1cc(C)n2c(nc3ccccc32)c1C(=O)NN,0,4,1,7,11,-3
NC(=O)c1ccccc1N/C=C/C(=O)c1ccc(Cl)cc1Cl,4,6,2,14,52*,5
NC(=O)C1(N2CCCCC2)CCN(C(=S)Nc2ccc(S(N)(=O)=O)cc2)CC1,-3,0,1,1,12,-4
O=C(Cc1ccc(Cl)cc1)NNC(=O)c1ccco1,/,/,/,/,2,/
COc1ccc(S(=O)(=O)N2CCOCC2)cc1NC(=O)COC(=O)c1ccc(C)s1,73*,-14,0,0,-1,-6
C=CCNC(=O)c1c(Cl)cnn1-c1ccc(C)cc1,0,/,9.2*,7,6,2
O=C(Nc1ccc(N2CCCCC2)c(Cl)c1)c1ccc(N2CCOCC2)c([N+](=O)[O-])c1,4,45*,-1,9,0,4
O=C(Nc1ccc(SC(F)F)cc1)c1ccccc1F,35,43*,3,24,-4,39
CCn1ccc(C(=O)Nc2ccsc2C(=O)OC)n1,/,/,/,/,-9,/
COc1cccc(C(=O)Oc2ccc(/C=N/Nc3ccc(C(=O)O)cc3)cc2OC)c1,/,/,/,/,0,/
NC(=O)N/N=C/C=C/c1ccccc1,42*,17,-1,13,0,16
CC(=O)N1CCN(C(=O)c2cccc(NS(=O)(=O)c3ccc(Br)cc3)c2)CC1,/,/,/,/,-25,/
COC(=O)c1[nH]c2cc(C)ccc2c1NC(=O)CN1CCc2cc(OC)c(OC)cc2C1,4,97*,0,-1,3,-8
CC(C)Sc1nc(SCC(=O)NCc2ccco2)c2c3c(sc2n1)COC(C)(C)C3,32,55*,9.8*,14,-1,7

# Screening data deposited in PubChem by several laboratories.
